RGS4 block = inhibitors of human RGS4; P49798; HEK293 M3R/RGS4 inducible, Fluo-4 calcium flux; hits give high values; triggered by carbachol at its EC20; B-score at 10 µM; hit rate 0.45% among 310,000; AID 463165;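 active = B-score, a plate-corrected calcium signal, over three deviations above library mean, with baseline fluorescence within five deviations of library mean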;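 also: RGS4 expression induced by doxycycline in cells with stable M3 receptor; B-score is computed from the integrated fluorescence ratio over baseline after carbachol; higher B-score means a larger calcium signal and so more RGS4 inhibition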
Target sequence (P49798 whole entry, looked up): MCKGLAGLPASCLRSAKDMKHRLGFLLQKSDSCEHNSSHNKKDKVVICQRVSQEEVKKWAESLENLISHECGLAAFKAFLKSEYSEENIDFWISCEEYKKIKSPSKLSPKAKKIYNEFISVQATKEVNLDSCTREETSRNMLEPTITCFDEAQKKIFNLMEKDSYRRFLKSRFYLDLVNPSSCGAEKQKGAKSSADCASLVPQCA
MrgX1 antagonist = blocks BAM8-22 activation of human MrgX1 receptor; MRGX1-HEK293 calcium flux, Fluo-4, BAM8-22 antagonism; hits give low values; B-score at 10 µM; hit rate 1.3% among 310,000; AID 588676;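 active = calcium-response B-score plate-corrected more than 3 library SD below zero, starting fluorescence within 5 deviations, no agonist response on first addition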;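 also: peak minus trough fluorescence over baseline after final BAM8-22 challenge near maximal dose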
Target sequence (Q96LB2 whole entry, looked up): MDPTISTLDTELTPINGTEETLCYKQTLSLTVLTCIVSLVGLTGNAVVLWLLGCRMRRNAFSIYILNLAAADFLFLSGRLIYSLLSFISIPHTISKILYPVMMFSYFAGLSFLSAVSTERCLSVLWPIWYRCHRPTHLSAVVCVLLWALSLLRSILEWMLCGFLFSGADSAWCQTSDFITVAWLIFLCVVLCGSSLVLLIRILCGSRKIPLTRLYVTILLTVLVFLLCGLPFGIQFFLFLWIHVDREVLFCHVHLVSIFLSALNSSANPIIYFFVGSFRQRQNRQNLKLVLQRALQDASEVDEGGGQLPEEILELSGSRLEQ
RGS4 pot = potentiators or activators of RGS4; HEK293 M3R/inducible RGS4, carbachol calcium flux Fluo4; hits give low values; hit rate 0.92% among 310,000; B-score at 10 µM; AID 463111;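 active = B-score of the integrated calcium signal more than 4 SD below the library mean, with starting fluorescence not abnormally high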;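 also: negative B-score means reduced calcium response which marks RGS4 activation or potentiation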
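Test system: HEK293 cells with stable M3R and inducible RGS4; also added: carbachol at ECmax as muscarinic agonist stimulus; schedule: dye loading 30 min 37 °C, buffer rest 30 min RT; technique: kinetic calcium fluorescence imaging with Fluo4-AM dye, 2 µM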
MrgX1 PAM = allosterically activates human MrgX1 receptor signaling; MrgX1-HEK293, Fluo-4 calcium flux, FDSS; hits give high values; AID 588675; hit rate 0.63% among 310,000; Q96LB2; B-score at 10 µM;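 active = plate-corrected calcium response at least 3 library SD above typical, normal starting fluorescence, not activating the receptor alone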;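 also: compound read alongside a low EC10 to EC30 dose of BAM8-22 agonist; peak minus trough fluorescence over baseline measured at the second addition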
MrgX1 agonist = human MrgX1 receptor agonism, primary screen | Q96LB2 | MrgX1-HEK293 cells, Fluo-4 calcium fluorescence, agonist mode; hits give high values | B-score at 10 µM | hit rate 0.44% among 310,000 | AID 588627;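 active = calcium response B-score plate-corrected fluorescence ratio at least 3 library SD, with starting fluorescence B-score inside 5 SD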
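Material: MrgX1-expressing HEK293 cells; input: 15,000 cells per well; doses: test compound given as first of three sequential additions; schedule: overnight plating before 1 h dye loading; technique: Fluo-4 NW calcium-flux fluorescence, kinetic read; evaluation: baseline-normalised fluorescence change ratio, B-scored; control set: plate-wise positive and negative controls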
RGS4 activ val = confirmation of RGS4 activators; shares compounds with RGS4 pot; HEK293 M3R/RGS4 inducible, carbachol calcium flux Fluo4; inhibition, % at 10 µM; hit rate 89% among 1,100; AID 602282;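 active = inhibition above 3 SD of the buffer control wells, cut at about 41% in these data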;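 also: signal is the integrated peak-minus-minimum Fluo4 fluorescence over baseline ratio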
RGS4 act ctr = counter-screen for RGS4 activators: effect in non-induced cells. shares compounds with RGS4 pot. HEK293 M3R non-induced RGS4, Fluo4 calcium flux; after carbachol challenge at its EC90. inhibition, % at 10 µM. hit rate 82% among 1,100. AID 602283;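 active = inhibition exceeding 3 SD of buffer-only control wells, cut at about 26% in these data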;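 also: percent drop in integrated peak-minus-baseline over baseline Fluo4 ratio after carbachol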
Numbers without * were called inactive. A selection: hits, their analogues and other compounds. The true share with any hit is near 3.5%.

For CC(Oc1cccc2cccnc12)C(=O)N/N=C/c1ccc2c(c1)OCO2 (configuration not stated) the results were RGS4 block inactive, MrgX1 antagonist inactive, RGS4 pot -12.7*, MrgX1 PAM inactive, MrgX1 agonist inactive, RGS4 activ val 0.0 and RGS4 act ctr 0.0.
Cc1cc(C(=O)COc2ccccc2Cl)c(C)n1-c1ccc2c(c1)OCO2 was read as RGS4 block inactive, MrgX1 antagonist inactive, RGS4 pot -7.51*, MrgX1 PAM inactive and MrgX1 agonist inactive.
For Cc1ccccc1-c1n[nH]c(=S)n1/N=C/C=C/c1ccco1 the results were RGS4 block inactive, MrgX1 antagonist inactive, RGS4 pot -8*, MrgX1 PAM inactive, MrgX1 agonist inactive, RGS4 activ val 89.0* and RGS4 act ctr 43.8*.
COC(=O)c1ccc(-c2noc(CN3CCCCC3c3nccn3C)n2)cc1 (configuration not stated) was read as RGS4 block inactive, MrgX1 antagonist inactive, RGS4 pot -10.1*, MrgX1 PAM inactive, MrgX1 agonist inactive, RGS4 activ val 91.0* and RGS4 act ctr 68.3*.
Screening COc1ccccc1OCCNC(=O)CC(NC(C)=O)c1ccccc1 (configuration not stated) returned RGS4 block inactive, MrgX1 antagonist inactive, RGS4 pot inactive, MrgX1 PAM inactive and MrgX1 agonist inactive.
For CCOc1ccc2nc(NC(=O)C3(C)CC3(Br)Br)sc2c1 (configuration not stated) the results were RGS4 block inactive, MrgX1 antagonist inactive, RGS4 pot -8.12*, MrgX1 PAM inactive, MrgX1 agonist inactive, RGS4 activ val 68.5* and RGS4 act ctr 83.8*.
Screening CSc1nnc(N2C(=O)C(O)=C(C(=O)c3ccc(C)o3)C2c2ccc(C)cc2)s1 (configuration not stated) returned RGS4 block inactive, MrgX1 antagonist inactive, RGS4 pot inactive, MrgX1 PAM inactive and MrgX1 agonist inactive.
Screening COc1ccc(C(=O)C2CCCN(C/C=C/c3ccccc3OC)C2)c(OC)c1 (configuration not stated) returned RGS4 block inactive, MrgX1 antagonist inactive, RGS4 pot -9.26*, MrgX1 PAM inactive, MrgX1 agonist inactive, RGS4 activ val 87.5* and RGS4 act ctr 83.8*.
Screening CCN(Cc1ccccc1)Cc1ccc(OCc2ccccc2)cc1 returned RGS4 block inactive, MrgX1 antagonist inactive, RGS4 pot -8.35*, MrgX1 PAM inactive, MrgX1 agonist inactive, RGS4 activ val 93.0* and RGS4 act ctr 69.8*.
`CCN(CC)c1ccc(-c2nc3cnccn3c2NC2CCCC2)cc1` gave RGS4 block inactive, MrgX1 antagonist inactive, RGS4 pot -7.86*, MrgX1 PAM inactive, MrgX1 agonist inactive, RGS4 activ val 53.5* and RGS4 act ctr 0.0.
For CCOC(=O)c1c(NC(C)=O)sc2c(OCC(O)CNC(C)(C)C)c(Br)ccc12 (configuration not stated) the results were RGS4 block inactive, MrgX1 antagonist inactive, RGS4 pot -10.3*, MrgX1 PAM inactive, MrgX1 agonist inactive, RGS4 activ val 94.0* and RGS4 act ctr 94.3*.
Screening c1ccc(-c2nc3ccccn3c2NCc2ccc3c(c2)OCO3)cc1 returned RGS4 block inactive, MrgX1 antagonist inactive, RGS4 pot inactive, MrgX1 PAM inactive and MrgX1 agonist inactive.
For CCCCOc1ccc(C(=O)OC2CC(C)N(C)CC2C)cc1 (configuration not stated) the results were RGS4 block inactive, MrgX1 antagonist inactive, RGS4 pot -9.52*, MrgX1 PAM inactive, MrgX1 agonist inactive, RGS4 activ val 91.0* and RGS4 act ctr 86.3*.
Screening CCOC(=O)c1sc(N2C(=O)C(O)=C(C(=O)c3ccco3)C2c2ccco2)nc1C (configuration not stated) returned RGS4 block inactive, MrgX1 antagonist inactive, RGS4 pot inactive, MrgX1 PAM inactive and MrgX1 agonist inactive.
`CC(C)(C)c1cc(-c2csc(Nc3ccccc3)[n+]2Cc2ccc(C(=O)O)cc2)cc(C(C)(C)C)c1O` gave RGS4 block inactive, MrgX1 antagonist -9.48*, RGS4 pot -10.8*, MrgX1 PAM inactive, MrgX1 agonist inactive, RGS4 activ val 93.5* and RGS4 act ctr 97.3*.
`CSCC[C@H](NC(=O)OC(C)(C)C)C(=O)N/N=C/c1ccc2nccnc2c1` gave RGS4 block inactive, MrgX1 antagonist inactive, RGS4 pot -12.2*, MrgX1 PAM inactive, MrgX1 agonist inactive, RGS4 activ val 0.0 and RGS4 act ctr 0.0.
Screening CSc1ccc(C(=O)C2CCCN(Cc3ccc(N4CCNC4=O)cc3)C2)cc1 (configuration not stated) returned RGS4 block inactive, MrgX1 antagonist inactive, RGS4 pot -7.95*, MrgX1 PAM inactive, MrgX1 agonist inactive, RGS4 activ val 91.0* and RGS4 act ctr 57.3*.
`CC(C)Oc1ccc(C(=O)OC(C)C(=O)NC2CCCCC2C)cc1` (configuration not stated) gave RGS4 block inactive, MrgX1 antagonist inactive, RGS4 pot inactive, MrgX1 PAM inactive and MrgX1 agonist inactive.
CCCN(CC(=O)Nc1ccccc1C)C(=O)C1CCN(S(=O)(=O)c2ccccc2C(F)(F)F)CC1 was read as RGS4 block inactive, MrgX1 antagonist inactive, RGS4 pot inactive, MrgX1 PAM inactive and MrgX1 agonist inactive.
`Cc1ccc(C(=O)NC2(O)C(=O)c3ccccc3C2=O)cc1C` gave RGS4 block inactive, MrgX1 antagonist inactive, RGS4 pot inactive, MrgX1 PAM inactive and MrgX1 agonist inactive.
Screening C=CCNc1nc(N2CCCCC2)c(C#N)c2c1CN(Cc1ccccc1)CC2 returned RGS4 block inactive, MrgX1 antagonist inactive, RGS4 pot -8.89*, MrgX1 PAM inactive, MrgX1 agonist inactive, RGS4 activ val 94.0* and RGS4 act ctr 80.8*.
For CCn1cc(CN2CCC(n3nccc3NC(=O)c3ccc(OC)cc3)CC2)cn1 the results were RGS4 block inactive, MrgX1 antagonist inactive, RGS4 pot -7.72*, MrgX1 PAM inactive, MrgX1 agonist inactive, RGS4 activ val 66.0* and RGS4 act ctr 83.8*.
Screening CCN(Cc1ccncc1)C(=O)c1ccc(Br)o1 returned RGS4 block inactive, MrgX1 antagonist inactive, RGS4 pot inactive, MrgX1 PAM inactive and MrgX1 agonist inactive.
Screening CSc1nsc(SC)c1C(=O)Nc1ccc(C(C)(C)C)cc1 returned RGS4 block inactive, MrgX1 antagonist inactive, RGS4 pot -11.4*, MrgX1 PAM inactive, MrgX1 agonist inactive, RGS4 activ val 93.0* and RGS4 act ctr 79.3*.

Bioassay records (PubChem)
